Assay results published in ChEMBL document CHEMBL1158631, “Discovery of novel 1-phenyl-cycloalkane carbamides as potent and selective influenza fusion inhibitors” (Bioorg Med Chem Lett, 2010).
pEC50, pIC50: −log10 of the molar value.

How the values were obtained:
[1] = Cytotoxicity against MDCK cells; assay type: cell-based, Canis lupus familiaris; conditions: dog
In short: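 Uninfected MDCK cells were exposed to compounds. CC50 is the concentration inhibiting 50% of MDCK cell growth relative to control.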

[2] = Antiviral activity against Influenza A virus (A/Weiss/43 (H1N1)) infected in MDCK cells assessed as inhibition of virus-induced cytopathic effect; assay type: functional, organism-based, Influenza A virus (A/Weiss/1943(H1N1))
In short: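 MDCK cells infected with influenza A/Weiss/43 (H1N1). Compounds were titrated at multiple doses after a primary single-dose screen. The read-out was protection from viral cytopathic effect, and EC50 is the concentration inhibiting 50% of cytopathic effect. Values are means of triplicate or of at least duplicate experiments.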

[3] = Toxicity assessed as haemolysis in chicken RBC; assay type: cell-based, Gallus gallus, Erythrocyte; conditions: for pIC50: Gallus gallus, Erythrocyte, read-out: IC50

| Compound | CC50 [1] [µM] | pEC50 [2] | pIC50 [3] | IC50 ([3]; erythrocyte) |
| --- | --- | --- | --- | --- |
| CN(C(=O)C1(c2ccccc2)CCCC1)c1cccc(C#N)c1 | 56 | 6.14 |  |  |
| CN(C(=O)C1(c2ccccc2)CCCC1)c1ccccc1Cl | 23 | 6.74 |  |  |
| CN(C(=O)C1(c2ccccc2)CCCC1)c1ccc(C#N)cc1 | > 100 | 7.01 |  |  |
| CCN(C(=O)C1(c2ccccc2)CCCC1)c1ccccc1 | 56 | 6.59 |  |  |
| CN(C(=O)C1(c2ccccc2)CCCC1)C1CCCCC1 | 21 | 6.35 |  |  |
| CN(C(=O)C1(c2ccc(Cl)cc2)CCCCC1)c1ccccc1 | 7.4 | < 5.00 |  |  |
| CN(C(=O)C1(c2cccc(C(F)(F)F)c2)CCCC1)c1ccccc1 | 20 | 5.65 |  |  |
| CN(C(=O)C1(c2ccccc2)CCCC1)c1ccc(C(F)(F)F)cc1 | 21 | 5.67 |  |  |
| O=C(N1CCCc2ccccc21)C1(c2ccccc2)CCCC1 | 24 | < 4.00 |  |  |
| CC1(C)C[C@H](O)C[C@](C)(CNC(=O)c2cc(Cl)ccc2O)C1 | > 50 | 7.22 | 6.28 |  |
| CN(C(=O)C1(c2ccccc2)CCCC1)c1ccc(Cl)cc1 | 20 | 7.10 |  |  |
| O=C(N1CCOCC1)C1(c2ccccc2)CCCC1 | > 100 | 4.55 |  | Not Active |
| CN(C(=O)C1(c2ccccc2)CCCC1)c1cccnc1 | > 100 | 4.79 |  |  |
| CN(C(=O)C1(c2ccc(Cl)cc2)CCC1)c1ccccc1 | 24 | 6.57 |  |  |
| CN(C(=O)C1(c2ccccc2)CCCC1)c1ccccc1 | 52 | 6.62 |  |  |
| O=C(Nc1ccccc1)C1(c2ccccc2)CCCC1 | > 100 | < 4.00 |  |  |
| COC(=O)[C@@]1(C)CCC[C@]2(C)c3cc(OC)ccc3C(=O)C[C@@H]12 | 67 | 6.05 | 5.49 |  |
| CN(C(=O)C1(c2ccc(Cl)cc2)CCCC1)c1ccccc1 | 21 | 6.72 |  |  |
| COc1ccc(C2(C(=O)N(C)c3ccccc3)CCCC2)cc1 | 69 | 6.12 |  |  |
| O=C(N(CCO)c1ccccc1)C1(c2ccccc2)CCCC1 | 79 | 6.24 |  |  |
| CN(C(=O)C1(c2ccc(Cl)cc2)CC1)c1ccccc1 | 49 | 5.73 |  |  |
| CN(C(=O)C1(c2ccccc2)CCCC1)c1cccc(Cl)c1 | 17 | 6.34 |  |  |
| O=C(N1CCCCC1)C1(c2ccccc2)CCCC1 | > 100 | 5.68 | 5.66 |  |
